Assays:
[1] = Antiproliferative activity against mouse L5178Y cells by MTT assay; format: cell-based; conditions: read-out: ID50 (the source's name)
How it was run: (§1)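 MTT assay on parental L5178 mouse T-lymphoma cells and a subline transfected with pHa MDR1/A retrovirus (human ABCB1) and selected with colchicine. Cells were exposed to increasing concentrations from 0.26 to 133 μM. Other handling followed earlier reports.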

[2] = biological target: T1, ATP-dependent translocase ABCB1 (Homo sapiens, UniProt P08183); test: Modulation of ABCB1 (unknown origin) expressed in mouse L5178Y-MDR cells assessed as multidrug resistance reversing activity by measuring fluorescence activity ratio at 2 uM by rhodamine-123 accumulation based flow cytometry (reference value: 1.1 No unit); format: cell-based
[3] = biological target: T1, ATP-dependent translocase ABCB1; test: Modulation of ABCB1 (unknown origin) expressed in mouse L5178Y-MDR cells assessed as multidrug resistance reversing activity by measuring fluorescence activity ratio at 20 uM by rhodamine-123 accumulation based flow cytometry (reference value: 1.1 No unit); format: cell-based
[4] = biological target: T1, ATP-dependent translocase ABCB1; test: Modulation of ABCB1 (unknown origin) expressed in mouse L5178Y-MDR cells assessed as multidrug resistance reversing activity by measuring fluorescence activity ratio at 0.2 uM by rhodamine-123 accumulation based flow cytometry (reference value: 1.1 No unit); format: cell-based
[5] = Antiproliferative activity against mouse L5178Y cells transfected with ABCB1 by MTT assay; format: ADME, cell-based; conditions: read-out: ID50 (the source's name); how it was run: as §1

T1 sequence (P08183 whole entry): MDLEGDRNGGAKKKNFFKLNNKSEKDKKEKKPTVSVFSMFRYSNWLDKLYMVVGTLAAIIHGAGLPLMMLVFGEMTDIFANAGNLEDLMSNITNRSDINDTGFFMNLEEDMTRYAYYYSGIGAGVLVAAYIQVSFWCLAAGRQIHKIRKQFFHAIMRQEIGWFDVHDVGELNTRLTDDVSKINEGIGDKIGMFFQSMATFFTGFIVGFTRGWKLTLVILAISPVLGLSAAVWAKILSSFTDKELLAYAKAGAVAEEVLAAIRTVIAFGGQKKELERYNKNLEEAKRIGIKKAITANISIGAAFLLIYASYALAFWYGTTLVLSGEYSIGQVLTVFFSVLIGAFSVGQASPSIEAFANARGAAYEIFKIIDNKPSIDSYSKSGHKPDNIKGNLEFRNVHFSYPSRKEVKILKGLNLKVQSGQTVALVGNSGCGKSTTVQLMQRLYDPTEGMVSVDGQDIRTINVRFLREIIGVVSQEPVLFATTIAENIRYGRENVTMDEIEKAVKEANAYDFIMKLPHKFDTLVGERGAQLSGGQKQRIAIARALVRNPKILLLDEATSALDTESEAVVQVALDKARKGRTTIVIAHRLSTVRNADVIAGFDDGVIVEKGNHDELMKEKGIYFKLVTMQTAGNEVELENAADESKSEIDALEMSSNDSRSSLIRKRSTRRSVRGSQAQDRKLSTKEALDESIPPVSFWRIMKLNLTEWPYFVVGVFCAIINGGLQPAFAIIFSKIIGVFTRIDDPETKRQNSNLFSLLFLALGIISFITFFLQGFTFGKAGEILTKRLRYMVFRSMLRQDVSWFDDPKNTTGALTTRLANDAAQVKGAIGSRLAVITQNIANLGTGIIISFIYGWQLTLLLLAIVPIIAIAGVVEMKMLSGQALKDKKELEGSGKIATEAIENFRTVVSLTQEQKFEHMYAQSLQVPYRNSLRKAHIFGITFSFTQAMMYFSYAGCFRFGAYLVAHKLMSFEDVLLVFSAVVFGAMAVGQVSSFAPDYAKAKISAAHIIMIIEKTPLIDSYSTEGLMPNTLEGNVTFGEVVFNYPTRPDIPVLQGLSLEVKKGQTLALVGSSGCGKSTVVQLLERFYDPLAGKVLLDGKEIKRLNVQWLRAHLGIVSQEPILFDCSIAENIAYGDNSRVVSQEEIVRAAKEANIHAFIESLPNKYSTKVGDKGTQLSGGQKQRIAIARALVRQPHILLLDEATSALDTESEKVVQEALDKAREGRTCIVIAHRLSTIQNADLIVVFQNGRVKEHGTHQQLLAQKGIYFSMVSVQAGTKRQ

Row | Ratio [2] | Ratio [3] | Ratio [4] | SMILES | GI50 [1] [µM] | GI50 [5] [µM]
1 | 76.7 | 105.5 | 5.9 | CC(C)=CC(=O)C[C@@H](C)[C@H]1CC[C@@]2(C)[C@@H]3C(=O)[C@@H]4C(C)(C)[C@@]45C(=O)CC[C@H]5[C@]3(C)CC[C@]12C | > 100 | > 100
2 | 14.2 | 87.5 | 1.4 | CC(=O)C[C@@H](C)[C@H]1CC[C@@]2(C)[C@@H]3C(=O)[C@@H]4C(C)(C)[C@@]45C(=O)CC[C@H]5[C@]3(C)CC[C@]12C | 72.2 | 68.3
3 | 62.2 | 117.7 | 3.1 | C=C(C)/C=C/C[C@@H](C)[C@H]1CC[C@@]2(C)[C@@H]3C(=O)[C@@H]4C(C)(C)[C@@]45C(=O)CC[C@H]5[C@]3(C)CC[C@]12C | 20.7 | 37.6

From ChEMBL document CHEMBL4387787, “Cucurbalsaminones A-C, Rearranged Triterpenoids with a 5/6/3/6/5-Fused Pentacyclic Carbon Skeleton from Momordica balsamina, as Multidrug Resistance Reversers” (J Nat Prod, 2019)
